The values below come from PubChem BioAssay.

A short description of assay [1]: OD615 S. cerevisiae growth inhibition, permissive medium, pilot counter-assay, permissive growth control for S. cerevisiae lifespan shortening project (AID 705;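 active = growth inhibition above 25% in both replicates, a cutoff set 3 SD above the mean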). Conditions: OD615, 24 h, at 10 µM, hits give high values. In a few lines: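 Material: engineered DeaD yeast; Compound: one dose 10 µM, DMSO 0.25% final; Detection: absorbance (optical density) at 615 nm; Buffer or medium: permissive raffinose/galactose medium; Timing: 24 h exposure, 30 °C.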

The nature of assay [2]: Restrictive medium S. cerevisiae growth inhibition, OD615, pilot screen of yeast lifespan reduction project, restrictive growth control (AID 706;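 active = growth inhibition above a set limit, 3 SD over mean compound inhibition, in both replicates, cut at about 43% in these data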;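 also: modified DeaD lifespan yeast strain shifted to restrictive glucose medium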). The settings on record: OD615, 48 h, at 10 µM, hits give high values. In a few lines: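 Buffer or medium: restrictive glucose medium (CSMM-D); test system: modified S. cerevisiae; doses: single dose of 10 µM compound final, 0.25% DMSO; schedule: 48 h compound exposure at 30 °C; detection: absorbance (optical density) measured at 615 nm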

A short description of assay [3]: viability gain of MRP-1-high H69AR cells under doxorubicin, pilot screen, MRP-1 activator project, CellTiter-Glo, duplicate (AID 807;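 active = viability increase at or above a cutoff of the median across tested compounds plus 3 SD, cut at about 8.5% in these data, passing the limit was not always enough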;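 also: compound pretreatment 18-22 h then 72 h combined with doxorubicin; 0% = doxorubicin alone and 100% = vehicle without doxorubicin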). Conditions: H69AR viability with doxorubicin, CellTiter-Glo luminescence; at 10 µM; hits give high values.
Assay [4] in a line: growth suppression of beta-catenin knockout HCT116, pilot screen, human colon tumor cells (AID 823;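 active = cell viability at or below a set limit in both duplicate runs, the limit being the all-compound median minus 4 SD, cut at about 23% in these data, passing the limit was not always enough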;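 also: 0% = wells killed by 20 µM Hyamine and 100% = untreated DMSO cell wells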). The settings on record: CellTiter-Glo, 60 h, at 10 µM, hits give low values. In general terms: ATP-based viability assays read luminescence as a measure of living cells.
Assay [5] can be described thus: growth suppression of PTEN-deleted HCT116, pilot screen, cell-based, HCT116 clonal line, CellTiter-Glo (AID 824;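 active = viability at or below 27.92% in each of two runs, the all-compound median minus 4 SD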;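 also: 0% = 20 µM Hyamine control and 100% = vehicle cell control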). The settings on record: 60 h, at 10 µM, hits give low values.
Assay [6] is described as follows: inhibitors of the yeast RAM network, pilot screen, dse1pr::URA3 reporter, 5-FOA selection (AID 869;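 active = inhibition over a set limit, the all-compound mean plus 3 SD, in both replicate runs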;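 also: 0% = DMSO wells with no growth and 100% = 10 µM 1-NA-PP1 with full growth; RAM network block rescues cells from 5-FOA so hits raise OD615 growth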). Conditions: S. cerevisiae dse1pr::URA3 5-FOA growth, OD615, 2 d; at 10 µM; hits give high values; strain carries analog-sensitive mutant Cbk1 kinase.
A short description of assay [7]: RAM signaling pathway blockade in yeast – S. cerevisiae, Pdr1DBD-CYC8 efflux-inhibited sensitized strain, primary screen (AID 1298).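 Also: 0% = DMSO untreated cells without growth and 100% = 10 µM 1-NA-PP1 full growth; higher means more yeast growth rescued from 5-FOA killing.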 The settings on record: S. cerevisiae cbk1-as DSE1-URA3 strain, 5-FOA growth OD615, 2 d; at 50 µM; hits give high values.

Structures are written as SMILES. Unmarked numbers belong to inactive results. Results filed as inconclusive are left out. Active and inactive are the calls of the source.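 The calls were made as follows, unless noted: active = RAM network inhibition above 8.4% in each of two replicates, 3 SD over the compound average; inconclusive = above 8.4% inhibition in only one replicate; inactive = 8.4% inhibition or less in each replicate.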

In the case of `Cn1cccc1Cc1nnc(SCC(=O)Nc2nccs2)n1CCc1ccccc1`, the growth inhibition in assay [1] was 19.9%; in assay [2], 62.6% (active). The viability increase in assay [3] was -2.32%. The viability in assay [4] was 103%; in assay [5], 85.8%. Besides, the inhibition in assay [6] was 1.12%. In addition, in assay [7], the RAM network inhibition is 2.48%.

As to `CCOc1ccc(N2C(=O)CC(N3CCN(C4CCc5ccccc5C4)CC3)C2=O)cc1` (stereo unspecified), the growth inhibition in assay [1] is 2.08%; in assay [2] it was 0.34%. For the same molecule, in assay [3], the viability increase was -1.42%. The viability in assay [4] was 94.6%; in assay [5] it was 93.1%. Further, in assay [6], the inhibition is 1.93%. The RAM network inhibition in assay [7] is 1.53%.

For the molecule `O=C(CSc1ncnc2c1oc1ccccc12)Nc1cccc(C(F)(F)F)c1`, the values for the growth inhibition in assay [1] and in assay [2] were -12.2% and -15.6%, respectively. For the same molecule, in assay [3], the viability increase is 1.15%. Further, the viability in assay [4] was 86.3%; in assay [5], 84%. Also, the inhibition in assay [6] was 3.52%. Also, the RAM network inhibition in assay [7] is 7.32%.

Regarding `CCCn1nc2ccccc2c1P(=N)(N1CCOCC1)N1CCOCC1`, the growth inhibition is -7.87% in assay [1] and -23.5% in assay [2]. In assay [3], the viability increase is -2%. Also, the viability in assay [4] is 96%; in assay [5], 96.8%. Moreover, in assay [6], the inhibition is 2.04%. Further, the RAM network inhibition in assay [7] is 1.45%.

Consider `COc1ccc(N2CCN(C(=O)c3ccc4nc(N5CCCCC5)sc4c3)CC2)cc1`, for which the growth inhibition was 9.87% in assay [1] and 6.32% in assay [2]. Further, the viability increase in assay [3] was 0.49%. The viability in assay [4] is 101%; in assay [5], 87%. Besides, the inhibition in assay [6] is 2.52%. Besides, the RAM network inhibition in assay [7] is 6.15%.

As for `COc1cc(Cl)c(S(=O)(=O)NCc2cccnc2)cc1Cl`, the growth inhibition was -9.13% in assay [1] and -9.08% in assay [2]. In addition, in assay [3], the viability increase is 0.38%. In addition, the viability in assay [4] is 99.5%; in assay [5], 97.3%. Moreover, in assay [6], the inhibition is 0.745%. For the same molecule, the RAM network inhibition in assay [7] is 4.73%.

Turning to `O=C(Cn1cc2c(n1)CCCC2)Nc1ccccc1Br`, the growth inhibition in assay [1] is -13%; in assay [2], -9.29%. Also, in assay [3], the viability increase was -2.82%. Also, the viability in assay [4] was 95.7%; in assay [5], 86.7%. The inhibition in assay [6] is 1.64%. Besides, in assay [7], the RAM network inhibition is 1.15%.

In the case of `O=C(c1cc2ccccn2n1)N1CCN(Cc2ccccc2)CC1`, the growth inhibition in assay [1] was 1.21%; in assay [2], 7.58%. In assay [3], the viability increase is -0.74%. The viability in assay [4] is 104%; in assay [5], 87.7%. In addition, in assay [6], the inhibition is 0.99%. Also, the RAM network inhibition in assay [7] is 2.76%.

As for `O=C(Nc1ccc(F)cc1)C1CCC(N2C(=O)c3ccccc3C2=O)CC1` (stereo unspecified), the results for the growth inhibition in assay [1] and in assay [2] were -11.6% and -20.7%, respectively. In addition, in assay [3], the viability increase is -7.05%. Further, the viability in assay [4] was 86.3%; in assay [5] it was 96.1%. In assay [6], the inhibition is 1.48%. Moreover, the RAM network inhibition in assay [7] is 12.4%.

Regarding `Cc1nc(CC(=O)c2c(C)cc(O)cc2O)cs1`, the values for the growth inhibition in assay [1] and in assay [2] were -12.2% and 1.06%, respectively. In assay [3], the viability increase is 2.92%. In addition, the values for the viability in assay [4] and in assay [5] were 90.5% and 95.9%, respectively. The inhibition in assay [6] is -0.335%. The RAM network inhibition in assay [7] is 1.48%.

For the molecule `COCc1cc(C)nc(N2CCOCC2)c1C#N`, the growth inhibition in assay [1] was -14.3%; in assay [2] it was 3.52%. Also, in assay [3], the viability increase is -0.86%. The values for the viability in assay [4] and in assay [5] were 103% and 101%, respectively. For the same molecule, the inhibition in assay [6] is 1.35%. Further, in assay [7], the RAM network inhibition was 5.54%.

`CN1CCN(c2cc3c(c4c2[nH]c2ccccc24)C(=O)CC(C)(C)C3)CC1`: the growth inhibition in assay [1] is -15.3%; in assay [2] it was 4.61%. Moreover, the viability increase in assay [3] is -8.46%. Further, the viability in assay [4] was 1.73% (active); in assay [5] it was 1.58% (active). In addition, the inhibition in assay [6] was 0.76%. Further, in assay [7], the RAM network inhibition was 0.78%.

Consider `CCn1c2ccccc2c2nnc(SCC(=O)c3ccccc3)nc21`, for which the growth inhibition in assay [1] was -1.37%; in assay [2] it was 13.5%. Besides, the viability increase in assay [3] is -2.35%. The viability was 94.8% in assay [4] and 90.7% in assay [5]. Further, the inhibition in assay [6] was 2.33%. Also, the RAM network inhibition in assay [7] is 6.1%.

`Fc1ccccc1N1CCN(C2CCN(Cc3c[nH]c4ccccc34)CC2)CC1`: the growth inhibition was -1.12% in assay [1] and 2.13% in assay [2]. In assay [3], the viability increase is -6.63%. Further, the viability in assay [4] was 47.1%; in assay [5], 58.8%. Besides, the inhibition in assay [6] is 1.08%. Moreover, in assay [7], the RAM network inhibition is 0.22%.

Regarding `O=C1C(=O)N(CCCn2ccnc2)C(c2cccnc2)/C1=C(/O)c1ccc(Cl)cc1` (stereo unspecified), the growth inhibition was -11.6% in assay [1] and -4.88% in assay [2]. In addition, the viability increase in assay [3] is -0.32%. Moreover, the viability in assay [4] is 97.2%; in assay [5], 98.6%. The inhibition in assay [6] was 0.905%. In assay [7], the RAM network inhibition is 1.1%.

In the case of `CCOC(=O)c1ccc(N2C(=O)C3CC=C(C)CC3C2=O)cc1` (stereo unspecified), the values for the growth inhibition in assay [1] and in assay [2] were -9.14% and -14.8%, respectively. For the same molecule, the viability increase in assay [3] is -0.33%. The figures for the viability in assay [4] and in assay [5] were 97.1% and 91.8%, respectively. For the same molecule, the inhibition in assay [6] is 1.07%. The RAM network inhibition in assay [7] was 1.75%.

Regarding `OCCCc1nc2n(n1)C(c1ccccc1)C=C(c1ccccc1)N2` (stereo unspecified), the growth inhibition was -7.07% in assay [1] and 1.69% in assay [2]. In addition, in assay [3], the viability increase was -2.67%. For the same molecule, the viability in assay [4] was 97.1%; in assay [5], 89.1%. In assay [6], the inhibition was 0.59%. The RAM network inhibition in assay [7] was 0.53%.

For the molecule `COc1ccc(S(=O)(=O)N2CCC(C(N)=O)CC2)cc1`, the growth inhibition in assay [1] is 6.47%; in assay [2], -3.14%. For the same molecule, the viability increase in assay [3] was 0.89%. For the same molecule, the results for the viability in assay [4] and in assay [5] were 106% and 102%, respectively. Besides, the inhibition in assay [6] was 3.44%. Besides, the RAM network inhibition in assay [7] is 4.25%.

As usually defined, the viability is a read-out of living cells in per cent, often relative to untreated cells. The term inhibition denotes the drop in the measured response relative to a control, in per cent.
